In ChEMBL document CHEMBL1649200, “Concurrent titration and determination of antibiotic resistance in ureaplasma species with identification of novel point mutations in genes associated with resistance” (2009):
≈ marks a conversion by molar mass, not a printed value.

Assays:
Format in all cases: functional
[1] = tested on: Ureaplasma urealyticum; assay: Antimicrobial activity against Ureaplasma urealyticum isolate HPA3 after 48 hrs by modified broth microdilution technique; details: isolate HPA3, 48 h
Summary of the method: (§1)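 Full-plate broth microdilution in ureaplasma selective medium (10% porcine serum, urea, phenol red, starting pH 6.65). A doubling-dilution antibiotic gradient from 64 to 0.0625 mg/liter is run, with an antibiotic-free column. An overnight culture of unknown CCU is added 1:10, then titrated 10-fold at right angles. Plates are sealed and held 48 h at 37°C. The MIC is the lowest concentration preventing colour change, read at 10⁴ CCU relative to the antibiotic-free control.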

[2] = tested on: Ureaplasma urealyticum; assay: Antimicrobial activity against Ureaplasma urealyticum isolate HPA6 after 48 hrs by modified broth microdilution technique; details: isolate HPA6, 48 h; summary of the method: as §1
[3] = tested on: Ureaplasma urealyticum; assay: Antimicrobial activity against Ureaplasma urealyticum isolate HPA12 after 48 hrs by modified broth microdilution technique; details: isolate HPA12, 48 h; summary of the method: as §1
[4] = tested on: Ureaplasma urealyticum; assay: Antimicrobial activity against Ureaplasma urealyticum isolate HPA17 after 48 hrs by modified broth microdilution technique; details: isolate HPA17, 48 h; summary of the method: as §1
[5] = tested on: Ureaplasma parvum; assay: Antimicrobial activity against Ureaplasma parvum SV1 isolate HPA18 after 48 hrs by modified broth microdilution technique; details: SV1 isolate HPA18, 48 h; summary of the method: as §1
[6] = tested on: Ureaplasma urealyticum; assay: Antimicrobial activity against Ureaplasma urealyticum isolate HPA20 after 48 hrs by modified broth microdilution technique; details: isolate HPA20, 48 h; summary of the method: as §1
[7] = tested on: Ureaplasma parvum; assay: Antimicrobial activity against Ureaplasma parvum SV6 isolate HPA23 after 48 hrs by modified broth microdilution technique; details: SV6 isolate HPA23, 48 h; summary of the method: as §1
[8] = tested on: Ureaplasma parvum; assay: Antimicrobial activity against Ureaplasma parvum SV14 isolate HPA32 after 48 hrs by modified broth microdilution technique; details: SV14 isolate HPA32, 48 h; summary of the method: as §1
[9] = tested on: Ureaplasma parvum; assay: Antimicrobial activity against Ureaplasma parvum isolate UHWJM after 48 hrs by modified broth microdilution technique; summary of the method: as §1
[10] = tested on: Ureaplasma parvum; assay: Antimicrobial activity against Ureaplasma parvum SV1 isolate UHWO10 after 48 hrs by modified broth microdilution technique; details: SV1 isolate UHWO10, 48 h; summary of the method: as §1
[11] = tested on: Ureaplasma parvum; assay: Antimicrobial activity against Ureaplasma parvum isolate UHWP2 after 48 hrs by modified broth microdilution technique; details: isolate UHWP2, 48 h; summary of the method: as §1
[12] = tested on: Ureaplasma parvum; assay: Antimicrobial activity against Ureaplasma parvum SV1 isolate UHWQ3 after 48 hrs by modified broth microdilution technique; details: SV1 isolate UHWQ3, 48 h; summary of the method: as §1
[13] = tested on: Ureaplasma parvum; assay: Antimicrobial activity against Ureaplasma parvum SV9 containing tetM gene; summary of the method: as §1

Row | MIC [1] [µg/mL] | MIC [2] [µg/mL] | MIC [3] [µg/mL] | MIC [4] [µg/mL] | MIC [5] [µg/mL] | MIC [6] [µg/mL] | MIC [7] [µg/mL] | MIC [8] [µg/mL] | MIC [9] [µg/mL] | MIC [10] [µg/mL] | MIC [11] [µg/mL] | MIC [12] [µg/mL] | MIC [13] [µg/mL] | SMILES
1 | 0.5 (≈ 0.668 µM) | < 0.25 | < 0.25 | 0.5 (≈ 0.668 µM) | < 0.25 | < 0.25 | < 0.25 | < 0.25 | < 0.25 | 2 (≈ 2.67 µM) | < 0.25 | < 0.25 |  | CC[C@H]1OC(=O)[C@H](C)[C@@H](O[C@H]2C[C@@](C)(OC)[C@@H](O)[C@H](C)O2)[C@H](C)[C@@H](O[C@@H]2O[C@H](C)C[C@H](N(C)C)[C@H]2O)[C@](C)(O)C[C@@H](C)CN(C)[C@H](C)[C@@H](O)[C@]1(C)O [AZITHROMYCIN]
2 | 4 (≈ 12.1 µM) | 4 (≈ 12.1 µM) | 4 (≈ 12.1 µM) | 4 (≈ 12.1 µM) | 8 (≈ 24.1 µM) | 4 (≈ 12.1 µM) | < 2 | < 2 | 4 (≈ 12.1 µM) | 4 (≈ 12.1 µM) | 4 (≈ 12.1 µM) | 4 (≈ 12.1 µM) |  | O=C(O)c1cn(C2CC2)c2cc(N3CCNCC3)c(F)cc2c1=O [CIPROFLOXACIN]
3 | < 0.125 | < 0.125 | < 0.125 | < 0.125 | < 0.125 | < 0.125 | < 0.125 | < 0.125 | < 0.125 | 4 (≈ 5.35 µM) | < 0.125 | < 0.125 |  | CC[C@H]1OC(=O)[C@H](C)[C@@H](O[C@H]2C[C@@](C)(OC)[C@@H](O)[C@H](C)O2)[C@H](C)[C@@H](O[C@@H]2O[C@H](C)C[C@H](N(C)C)[C@H]2O)[C@](C)(OC)C[C@@H](C)C(=O)[C@H](C)[C@@H](O)[C@]1(C)O [CLARITHROMYCIN]
4 | 0.5 | 0.5 | 0.5 | 0.25 | 0.25 | 0.5 | 16 | 0.25 | 0.5 | 0.25 | 0.5 | 0.25 | 64 | C[C@H]1c2cccc(O)c2C(=O)C2=C(O)[C@]3(O)C(=O)C(C(N)=O)=C(O)[C@@H](N(C)C)[C@@H]3[C@@H](O)[C@@H]21.O [DOXYCYCLINE]
5 | 4 (≈ 5.45 µM) | 8 (≈ 10.9 µM) | 8 (≈ 10.9 µM) | 8 (≈ 10.9 µM) | 4 (≈ 5.45 µM) | 8 (≈ 10.9 µM) | 4 (≈ 5.45 µM) | 8 (≈ 10.9 µM) | 4 (≈ 5.45 µM) | > 64 | 4 (≈ 5.45 µM) | 4 (≈ 5.45 µM) | 4 (≈ 5.45 µM) | CC[C@H]1OC(=O)[C@H](C)[C@@H](O[C@H]2C[C@@](C)(OC)[C@@H](O)[C@H](C)O2)[C@H](C)[C@@H](O[C@@H]2O[C@H](C)C[C@H](N(C)C)[C@H]2O)[C@](C)(O)C[C@@H](C)C(=O)[C@H](C)[C@@H](O)[C@]1(C)O [ERYTHROMYCIN]
6 | 2 (≈ 4.5 µM) | 2 (≈ 4.5 µM) | 2 (≈ 4.5 µM) | 1 (≈ 2.25 µM) | 2 (≈ 4.5 µM) | 2 (≈ 4.5 µM) | 64 (≈ 144 µM) | 1 (≈ 2.25 µM) | 2 (≈ 4.5 µM) | 1 (≈ 2.25 µM) | 2 (≈ 4.5 µM) | 1 (≈ 2.25 µM) | > 64 | CN(C)[C@@H]1C(O)=C(C(N)=O)C(=O)[C@@]2(O)C(O)=C3C(=O)c4c(O)cccc4[C@@](C)(O)[C@H]3C[C@@H]12 [TETRACYCLINE]
